Active and inactive are the calls of the source. The rule behind the calls is not given here.
Legend:
[1] = Oral bioavailability in Sprague-Dawley rat at 10 mg/kg by LC-MS/MS analysis; type: ADME, organism-based; conditions: in vivo
Summary of the method: (§1)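 Sprague–Dawley rats (N = 6) dosed with the hydrochloride salt, 2 mg/kg IV or 10 mg/kg PO. Jugular vein blood drawn at set time points and kept on ice. Plasma separated by centrifugation, stored at -80 °C, and quantified by LC-MS/MS.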

[2] = Half life in Sprague-Dawley rat at 2 mg/kg, iv by LC-MS/MS analysis; type: ADME, organism-based; conditions: in vivo; summary of the method: as §1
[3] = molecular target: Mast/stem cell growth factor receptor Kit (Homo sapiens, UniProt P10721); test: Inhibition of C-kit (unknown origin) after 40 mins by kinase-Glo assay
Summary of the method: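 Kinase-Glo luminescent assay run by a contract lab. Compound, kinase, substrate and ATP diluted in kinase buffer and incubated 40 min at room temperature. IC50 obtained by nonlinear regression of normalized dose–response.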

[4] = molecular target: Vascular endothelial growth factor receptor 2 (Homo sapiens, UniProt P35968); test: Inhibition of VEGF-stimulated VEGFR2 phosphorylation in human HUVEC cells at 100 nM preincubated for 2 hrs followed by VEGF stimulation by Western blot analysis; type: cell-based
Summary of the method: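 HUVECs pretreated 2 h with compound or DMSO, then stimulated with VEGF (50 ng/ml). Cells lysed in ice-cold RIPA and protein measured by BCA. Lysates run on SDS-PAGE and immunoblotted for phospho-VEGFR-2, with total VEGFR-2 as loading control. Detection by ECL.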

[5] = Cmax in Sprague-Dawley rat at 10 mg/kg, po by LC-MS/MS analysis; type: ADME, organism-based; design: dose 10 mg/kg, route oral; conditions: in vivo; summary of the method: as §1
HT-29 = test: Antitumor activity against human HT-29 cells xenografted in BALB/c nu mouse assessed as tumor growth inhibition at 50 mg/kg, po administered for 25 consecutive days measured every 3 days during compound dosing relative to control; type: functional; conditions: HT-29, po, read-out: TGI
Summary of the method: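 HT-29 cells (1×10^7) implanted s.c. in right flank of male BALB/c-nu mice aged 5–6 weeks. At about 100 mm³ (day 10), mice randomized 6 per group and dosed orally for 25 consecutive days. Controls received PBS with 5% DMSO. T/C is mean RTV (Vt/V0) treated over control. TGI taken from final tumor weights. Student's two-tailed t test.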

HUVEC [6] = test: Cytotoxicity activity against HUVEC after 72 hrs by MTT assay; type: cell-based; conditions: Homo sapiens
Summary of the method: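 HUVECs kept in RPMI1640 with 10% FBS at 37 °C, 5% CO2. Cells seeded the day before, grown 12 h, then exposed to a range of compound concentrations for 72 h. Then 0.5% MTT added for 4 h, formazan dissolved in DMSO, and absorbance read at 570 nm.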

AGS = test: Antiproliferative activity against human AGS cells after 72 hrs by MTT assay; type: functional, cell-based
K562 = test: Antiproliferative activity against human K562 cells after 72 hrs by MTT assay; type: functional, cell-based; conditions: K562, 72 h
HUVEC [7] = test: Antiangiogenic activity in human HUVEC cells assessed as reduction in capillary-like tubular network formation at 0.1 uM after 6 hrs by phase-contrast microscopy; type: functional, cell-based
Summary of the method: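 HUVECs trypsinized and seeded at 40000/well on Matrigel polymerized 0.5 h at 37 °C. Cells held 6 h at 37 °C in M199 with 5% FBS, with compound or DMSO. Tube formation viewed and photographed by phase-contrast microscopy at 200 magnification. Three independent experiments.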

[8] = AUC (0 to t) in Sprague-Dawley rat at 10 mg/kg, po by LC-MS/MS analysis; type: ADME, organism-based; conditions: in vivo
PC-3 = test: Antiproliferative activity against human PC3 cells after 72 hrs by MTT assay; type: functional, cell-based; conditions: PC-3, 72 h

Mast/stem cell growth factor receptor Kit, sequence (P10721 whole entry): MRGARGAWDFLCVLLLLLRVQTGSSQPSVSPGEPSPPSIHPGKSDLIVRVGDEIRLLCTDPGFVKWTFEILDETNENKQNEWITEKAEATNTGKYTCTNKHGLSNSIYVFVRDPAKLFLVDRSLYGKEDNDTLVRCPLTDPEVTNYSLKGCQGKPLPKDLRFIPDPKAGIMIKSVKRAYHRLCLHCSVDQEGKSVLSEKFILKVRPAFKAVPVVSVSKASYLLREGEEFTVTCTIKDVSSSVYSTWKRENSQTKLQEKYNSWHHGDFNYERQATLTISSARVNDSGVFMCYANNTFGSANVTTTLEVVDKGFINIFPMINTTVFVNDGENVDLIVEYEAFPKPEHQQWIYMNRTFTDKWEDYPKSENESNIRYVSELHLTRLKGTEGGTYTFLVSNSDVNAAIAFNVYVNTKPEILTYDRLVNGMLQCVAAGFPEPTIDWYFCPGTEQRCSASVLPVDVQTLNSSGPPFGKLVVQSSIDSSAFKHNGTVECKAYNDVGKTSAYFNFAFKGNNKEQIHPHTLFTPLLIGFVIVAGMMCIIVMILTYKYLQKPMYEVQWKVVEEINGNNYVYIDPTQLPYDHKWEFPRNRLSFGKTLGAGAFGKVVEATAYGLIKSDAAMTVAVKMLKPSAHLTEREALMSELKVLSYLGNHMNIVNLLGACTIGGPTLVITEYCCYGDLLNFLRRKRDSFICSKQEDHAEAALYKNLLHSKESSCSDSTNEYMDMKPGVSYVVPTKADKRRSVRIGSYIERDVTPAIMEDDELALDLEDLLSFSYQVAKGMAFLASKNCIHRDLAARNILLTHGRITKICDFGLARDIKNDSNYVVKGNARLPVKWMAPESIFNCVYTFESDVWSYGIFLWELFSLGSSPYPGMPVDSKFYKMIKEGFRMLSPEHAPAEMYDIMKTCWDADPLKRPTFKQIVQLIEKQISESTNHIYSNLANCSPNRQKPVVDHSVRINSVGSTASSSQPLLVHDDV
Vascular endothelial growth factor receptor 2, sequence (P35968 whole entry): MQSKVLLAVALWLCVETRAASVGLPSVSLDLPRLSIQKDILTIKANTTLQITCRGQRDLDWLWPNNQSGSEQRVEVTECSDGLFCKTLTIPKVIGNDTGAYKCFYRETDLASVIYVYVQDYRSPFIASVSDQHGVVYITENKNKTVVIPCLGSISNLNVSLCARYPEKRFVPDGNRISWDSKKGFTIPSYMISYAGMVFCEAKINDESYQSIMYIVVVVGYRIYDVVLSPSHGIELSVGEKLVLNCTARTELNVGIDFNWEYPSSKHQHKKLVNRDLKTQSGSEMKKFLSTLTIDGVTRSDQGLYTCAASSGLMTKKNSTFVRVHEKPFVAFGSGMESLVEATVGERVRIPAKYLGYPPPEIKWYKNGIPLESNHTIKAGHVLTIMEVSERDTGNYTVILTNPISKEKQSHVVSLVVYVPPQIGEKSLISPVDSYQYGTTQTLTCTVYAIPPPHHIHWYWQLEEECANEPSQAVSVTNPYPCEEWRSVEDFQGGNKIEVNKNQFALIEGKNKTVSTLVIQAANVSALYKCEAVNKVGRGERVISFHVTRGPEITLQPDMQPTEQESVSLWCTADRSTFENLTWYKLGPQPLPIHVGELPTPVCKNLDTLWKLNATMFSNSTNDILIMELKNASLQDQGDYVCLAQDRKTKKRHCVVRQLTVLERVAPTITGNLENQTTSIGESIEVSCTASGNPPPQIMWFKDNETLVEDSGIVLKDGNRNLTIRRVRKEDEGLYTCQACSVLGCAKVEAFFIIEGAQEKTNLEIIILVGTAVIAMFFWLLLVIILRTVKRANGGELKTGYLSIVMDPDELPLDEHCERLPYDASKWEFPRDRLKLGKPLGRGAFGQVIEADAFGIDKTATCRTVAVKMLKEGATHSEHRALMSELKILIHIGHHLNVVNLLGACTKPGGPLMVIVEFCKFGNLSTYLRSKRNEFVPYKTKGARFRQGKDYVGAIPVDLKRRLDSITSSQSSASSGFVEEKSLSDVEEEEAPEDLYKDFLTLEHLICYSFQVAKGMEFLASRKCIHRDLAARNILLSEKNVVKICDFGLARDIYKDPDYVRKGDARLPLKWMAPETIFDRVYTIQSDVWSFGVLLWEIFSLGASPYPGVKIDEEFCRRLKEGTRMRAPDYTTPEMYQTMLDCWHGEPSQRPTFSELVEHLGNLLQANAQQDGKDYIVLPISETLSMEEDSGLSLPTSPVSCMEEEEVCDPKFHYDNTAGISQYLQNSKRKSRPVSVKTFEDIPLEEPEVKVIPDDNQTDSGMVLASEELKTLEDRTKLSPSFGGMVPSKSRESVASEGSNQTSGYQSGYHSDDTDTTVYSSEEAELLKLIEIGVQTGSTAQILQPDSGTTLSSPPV

Cc1c2ccc(N(C)c3ccnc(Nc4ccc(C(=O)Nc5ccccc5N)cc4)n3)cc2nn1C
bioavailability [1]: 72% | half-life [2]: 1.64 h | IC50 [3]: 0.125 µM | inhibition [4]: Active | Cmax [5]: 3240 ng/mL | inhibition in vivo at 50 mg/kg (HT-29): 40% | IC50 (HUVEC [6]): 16 µM | IC50 (AGS): > 5 µM | IC50 (K562): 1.82 µM | Activity (HUVEC [7]): Active | AUC(0-t) [8]: 8570 ng·h/mL | IC50 (PC-3): 2.38 µM
